Measurements taken from ChEMBL document CHEMBL1130231, “Betidamino acid scan of the GnRH antagonist acyline” (J Med Chem, 1997).
pIC50: −log10 of the molar value.

Target: T1, Gonadotropin-releasing hormone receptor (Rattus norvegicus, UniProt P30969)
T1 sequence (P30969 whole entry): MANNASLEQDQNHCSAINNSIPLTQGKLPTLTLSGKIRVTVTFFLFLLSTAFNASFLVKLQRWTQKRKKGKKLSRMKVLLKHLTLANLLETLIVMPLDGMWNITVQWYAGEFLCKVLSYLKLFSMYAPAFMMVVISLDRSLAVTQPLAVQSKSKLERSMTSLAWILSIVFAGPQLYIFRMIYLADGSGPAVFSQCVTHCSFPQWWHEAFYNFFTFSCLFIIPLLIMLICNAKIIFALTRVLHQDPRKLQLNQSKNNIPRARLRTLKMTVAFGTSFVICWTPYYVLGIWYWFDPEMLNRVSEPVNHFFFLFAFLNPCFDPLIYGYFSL
Assay: Inhibition of binding of radiolabeled histrelin to Gonadotropin-releasing hormone receptor (GnRHr) in rat pituitary gland membranes
Format: cell membranes, Membrane
In short: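 Rat anterior pituitary membranes (male and female glands equal numbers), homogenized in 0.32 M sucrose/aprotinin, 4000g pellet, diluted 15-fold in 10 mM Hepes, 0.2% BSA, pH 7.6. Filtration onto PEI-treated glass filters, scintillation counting. IC50 in nM, duplicate, n = 1.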

pIC50	SMILES
9.28	CC(=O)Nc1ccc(C[C@H](NC(=O)[C@H](CO)NC(=O)[C@@H](Cc2cccnc2)NC(=O)[C@@H](Cc2ccc(Cl)cc2)NC(=O)[C@@H](Cc2ccc3ccccc3c2)NC(C)=O)C(=O)N[C@H](Cc2ccc(NC(C)=O)cc2)C(=O)N[C@H](C(=O)N[C@@H](CCCCNC(C)C)C(=O)N2CCC[C@H]2C(=O)N[C@H](C)C(N)=O)N(C)C(=O)C(C)C)cc1
5.70	CC(=O)Nc1ccc(C[C@H](NC(=O)[C@H](CO)NC(=O)[C@@H](Cc2cccnc2)NC(=O)[C@@H](NC(=O)c2cnccn2)NC(=O)[C@@H](Cc2ccc3ccccc3c2)NC(C)=O)C(=O)N[C@H](Cc2ccc(NC(C)=O)cc2)C(=O)N[C@@H](CC(C)C)C(=O)N[C@@H](CCCCNC(C)C)C(=O)N2CCC[C@H]2C(=O)N[C@H](C)C(N)=O)cc1
9.52	CC(=O)Nc1ccc(C[C@H](NC(=O)[C@H](CO)NC(=O)[C@@H](Cc2cccnc2)NC(=O)[C@@H](Cc2ccc(Cl)cc2)NC(=O)[C@@H](NC(C)=O)N(C)C(=O)c2ccc3ccccc3c2)C(=O)N[C@H](Cc2ccc(NC(C)=O)cc2)C(=O)N[C@@H](CC(C)C)C(=O)N[C@@H](CCCCNC(C)C)C(=O)N2CCC[C@H]2C(=O)N[C@H](C)C(N)=O)cc1 (single isomer, unassigned)
8.30	CC(=O)Nc1ccc(C[C@H](NC(=O)[C@H](CO)NC(=O)[C@@H](Cc2cccnc2)NC(=O)[C@@H](Cc2ccc(Cl)cc2)NC(=O)[C@@H](Cc2ccc3ccccc3c2)NC(C)=O)C(=O)N[C@H](Cc2ccc(NC(C)=O)cc2)C(=O)N[C@@H](NC(C)=O)C(=O)N[C@@H](CCCCNC(C)C)C(=O)N2CCC[C@H]2C(=O)N[C@H](C)C(N)=O)cc1

The next lines start with the compound.

SMILES	pIC50
CC(=O)Nc1ccc(C[C@H](NC(=O)[C@@H](NC=O)NC(=O)[C@@H](Cc2cccnc2)NC(=O)[C@@H](Cc2ccc(Cl)cc2)NC(=O)[C@@H](Cc2ccc3ccccc3c2)NC(C)=O)C(=O)N[C@H](Cc2ccc(NC(C)=O)cc2)C(=O)N[C@@H](CC(C)C)C(=O)N[C@@H](CCCCNC(C)C)C(=O)N2CCC[C@H]2C(=O)N[C@H](C)C(N)=O)cc1 (single isomer, unassigned)	9.20
CC(=O)Nc1ccc(C[C@H](NC(=O)[C@H](CO)NC(=O)[C@@H](Cc2cccnc2)NC(=O)[C@@H](Cc2ccc(Cl)cc2)NC(=O)[C@@H](Cc2ccc3ccccc3c2)NC(C)=O)C(=O)N[C@H](Cc2ccc(NC(C)=O)cc2)C(=O)N[C@@H](CNC(=O)C(C)C)C(=O)N[C@@H](CCCCNC(C)C)C(=O)N2CCC[C@H]2C(=O)N[C@H](C)C(N)=O)cc1	8.70
CC(=O)Nc1ccc(C[C@H](NC(=O)[C@H](NC(=O)[C@@H](Cc2cccnc2)NC(=O)[C@@H](Cc2ccc(Cl)cc2)NC(=O)[C@@H](Cc2ccc3ccccc3c2)NC(C)=O)N(C)C=O)C(=O)N[C@H](Cc2ccc(NC(C)=O)cc2)C(=O)N[C@@H](CC(C)C)C(=O)N[C@@H](CCCCNC(C)C)C(=O)N2CCC[C@H]2C(=O)N[C@H](C)C(N)=O)cc1 (single isomer, unassigned)	9.05
CC(=O)Nc1ccc(C[C@H](NC(=O)[C@H](CO)NC(=O)[C@@H](Cc2cccnc2)NC(=O)[C@@H](Cc2ccc(Cl)cc2)NC(=O)[C@@H](Cc2ccc3ccccc3c2)NC(C)=O)C(=O)N[C@H](Cc2ccc(NC(C)=O)cc2)C(=O)N[C@@H](CC(C)C)C(=O)N[C@@H](CCCCNC(C)C)C(=O)N2CCC[C@H]2C(=O)N[C@H](NC=O)C(N)=O)cc1 (single isomer, unassigned)	9.23
CC(=O)Nc1ccc(C[C@H](NC(=O)[C@H](NC=O)NC(=O)[C@@H](Cc2cccnc2)NC(=O)[C@@H](Cc2ccc(Cl)cc2)NC(=O)[C@@H](Cc2ccc3ccccc3c2)NC(C)=O)C(=O)N[C@H](Cc2ccc(NC(C)=O)cc2)C(=O)N[C@@H](CC(C)C)C(=O)N[C@@H](CCCCNC(C)C)C(=O)N2CCC[C@H]2C(=O)N[C@H](C)C(N)=O)cc1	9.08
CC(=O)Nc1ccc(C[C@H](NC(=O)[C@H](CO)NC(=O)[C@@H](Cc2cccnc2)NC(=O)[C@H](NC(=O)c2cn[nH]c2N)NC(=O)[C@@H](Cc2ccc3ccccc3c2)NC(C)=O)C(=O)N[C@H](Cc2ccc(NC(C)=O)cc2)C(=O)N[C@@H](CC(C)C)C(=O)N[C@@H](CCCCNC(C)C)C(=O)N2CCC[C@H]2C(=O)N[C@H](C)C(N)=O)cc1	5.60
